Assays:
[1] = Inhibition of rat alpha-amylase using amylose as substrate by colorimetric analysis
[2] = target: Lactase/phlorizin hydrolase (Rattus norvegicus, UniProt Q02401); test: Inhibition of rat intestinal lactase using lactose as substrate by colorimetric analysis
[3] = Inhibition of Saccharomyces cerevisiae alpha-glucosidase using 4-nitrophenyl alpha D-glucopyranoside as substrate assessed as release of 4-nitrophenol incubated for 5 mins prior to substrate addition measured after 10 mins
Outline: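 Yeast α-glucosidase assayed at 37 °C with 4-nitrophenyl α-D-glucopyranoside as substrate in 10 mM sodium phosphate buffer, pH 7.28. […] Absorbance rise at 400 nm compared with a DMSO control; IC50 read graphically from percent activity versus log concentration.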

[4] = target: Maltase-glucoamylase, intestinal (Rattus norvegicus); test: Inhibition of rat intestinal maltase using maltose as substrate by colorimetric analysis

Chain of Lactase/phlorizin hydrolase (Q02401 868-1928 limits assumed): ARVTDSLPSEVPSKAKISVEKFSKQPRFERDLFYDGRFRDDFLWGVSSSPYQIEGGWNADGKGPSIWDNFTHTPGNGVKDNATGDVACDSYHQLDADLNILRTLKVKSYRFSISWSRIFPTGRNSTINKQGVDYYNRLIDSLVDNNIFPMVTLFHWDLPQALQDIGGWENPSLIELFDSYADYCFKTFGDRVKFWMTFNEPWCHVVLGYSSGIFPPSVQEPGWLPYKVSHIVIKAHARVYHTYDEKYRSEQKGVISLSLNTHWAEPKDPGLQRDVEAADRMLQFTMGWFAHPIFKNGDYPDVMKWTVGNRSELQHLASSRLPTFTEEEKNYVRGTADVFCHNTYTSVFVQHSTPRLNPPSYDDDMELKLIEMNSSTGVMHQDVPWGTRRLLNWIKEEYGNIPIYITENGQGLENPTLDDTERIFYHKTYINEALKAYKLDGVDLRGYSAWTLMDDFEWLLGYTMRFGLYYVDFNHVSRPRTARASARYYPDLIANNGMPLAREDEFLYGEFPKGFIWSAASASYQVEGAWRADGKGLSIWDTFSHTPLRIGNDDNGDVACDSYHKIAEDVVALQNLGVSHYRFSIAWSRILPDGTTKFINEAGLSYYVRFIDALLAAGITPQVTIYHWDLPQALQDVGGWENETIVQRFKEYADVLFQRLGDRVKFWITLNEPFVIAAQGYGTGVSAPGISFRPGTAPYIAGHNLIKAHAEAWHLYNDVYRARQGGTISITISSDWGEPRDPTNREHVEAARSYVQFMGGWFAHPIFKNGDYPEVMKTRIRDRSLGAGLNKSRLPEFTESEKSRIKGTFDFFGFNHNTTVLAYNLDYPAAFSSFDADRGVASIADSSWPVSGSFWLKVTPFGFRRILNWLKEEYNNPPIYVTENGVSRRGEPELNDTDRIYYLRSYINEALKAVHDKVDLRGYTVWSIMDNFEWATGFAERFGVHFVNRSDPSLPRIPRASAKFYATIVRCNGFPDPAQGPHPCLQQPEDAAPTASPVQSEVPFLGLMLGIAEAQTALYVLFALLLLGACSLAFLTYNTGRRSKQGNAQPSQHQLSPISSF

| Compound | IC50 [1] | IC50 [2] | IC50 [3] | IC50 [4] |
| --- | --- | --- | --- | --- |
| Cc1ccc(S(=O)(=O)Nc2ccc3c(c2)C(=O)N(CCOc2cccc(O)c2)C3=O)cc1 | > 200 µM | 111 µM | 28.7 µM | 55.6 µM |
| Cc1ccc(S(=O)(=O)Nc2ccc3c(c2)C(=O)N(Cc2ccccc2)C3=O)cc1 | > 200 µM | > 200 µM | 54.2 µM | > 200 µM |
| Cc1ccc(S(=O)(=O)Nc2ccc3c(c2)C(=O)N(Cc2ccc(Cl)cc2)C3=O)cc1 | > 200 µM | 155 µM | 32.6 µM | 188 µM |
| Cc1ccc(S(=O)(=O)Nc2ccc3c(c2)C(=O)N(N2CCOCC2)C3=O)cc1 | > 200 µM | > 200 µM | 52.1 µM | – |
| O=C1c2ccc([N+](=O)[O-])cc2C(=O)N1CCNc1ccccc1 | > 200 µM | > 200 µM | 68.9 µM | 111 µM |
| Cc1ccc(S(=O)(=O)Nc2ccc3c(c2)C(=O)N(Cc2ccc(Cl)c(Cl)c2)C3=O)cc1 | > 200 µM | 101 µM | 28.7 µM | 122 µM |
| Cc1ccc(S(=O)(=O)Nc2ccc3c(c2)C(=O)N(Cc2ccc(F)cc2)C3=O)cc1 | > 200 µM | 172 µM | 42.7 µM | – |
| Cc1ccc(S(=O)(=O)Nc2ccc3c(c2)C(=O)N(CCCCBr)C3=O)cc1 | > 200 µM | > 200 µM | 69.7 µM | > 200 µM |
| Cc1ccc(S(=O)(=O)Nc2ccc3c(c2)C(=O)N(CCCBr)C3=O)cc1 | > 200 µM | > 200 µM | 88.4 µM | – |
| Cc1ccc(S(=O)(=O)Nc2ccc3c(c2)C(=O)N(CCBr)C3=O)cc1 | > 200 µM | > 200 µM | 94.2 µM | > 200 µM |
| Cc1ccc(S(=O)(=O)Nc2ccc3c(c2)C(=O)N(CCNc2ccc(O)c(O)c2)C3=O)cc1 | > 200 µM | 66.6 µM | 44.5 µM | 28.8 µM |
| Cc1ccc(S(=O)(=O)Nc2ccc3c(c2)C(=O)N(Cc2ccc(C(N)=O)cc2)C3=O)cc1 | > 200 µM | 84.1 µM | 60.3 µM | – |
| Cc1ccc(S(=O)(=O)Nc2ccc3c(c2)C(=O)N(Cc2ccccc2F)C3=O)cc1 | > 200 µM | 180 µM | 40.8 µM | 195 µM |
| Cc1ccc(S(=O)(=O)Nc2ccc3c(c2)C(=O)N(Cc2ccc(O)c(O)c2)C3=O)cc1 | > 200 µM | 164 µM | 72.6 µM | – |
| Cc1ccc(S(=O)(=O)Nc2ccc3c(c2)C(=O)N(CCNc2ccccc2)C3=O)cc1 | > 200 µM | 177 µM | 58.5 µM | 99.6 µM |
| Cc1ccc(S(=O)(=O)Nc2ccc3c(c2)C(=O)N(CCOc2ccccc2)C3=O)cc1 | > 200 µM | 170 µM | 47.3 µM | – |
| Cc1ccc(S(=O)(=O)Nc2ccc3c(c2)C(=O)N(Cc2ccc(C#N)cc2)C3=O)cc1 | > 200 µM | 199 µM | 66.5 µM | – |
| Cc1ccc(S(=O)(=O)Nc2ccc3c(c2)C(=O)N(C)C3=O)cc1 | > 200 µM | > 200 µM | > 200 µM | > 200 µM |
| O=C1c2ccccc2C(=O)N1CCNc1ccccc1 | > 200 µM | > 200 µM | > 200 µM | 184 µM |
| Cc1ccc(S(=O)(=O)Nc2ccc3c(c2)C(=O)N(CCOc2ccc(O)cc2)C3=O)cc1 | > 200 µM | 100 µM | 25.5 µM | 47.7 µM |
| Nc1ccc2c(c1)C(=O)N(CCNc1ccccc1)C2=O | > 200 µM | > 200 µM | 138 µM | 144 µM |
| C[C@H]1O[C@H](O[C@H]2[C@H](O)[C@@H](O)[C@@H](O[C@H]3[C@H](O)[C@@H](O)C(O)O[C@@H]3CO)O[C@@H]2CO)[C@H](O)[C@@H](O)[C@@H]1N[C@H]1C=C(CO)[C@@H](O)[C@H](O)[C@H]1O (stereo not given in full) [ACARBOSE] | 8.65 µM | 167 µM | 235 µM | – |

— ChEMBL document CHEMBL2346551, “A new series of N2-substituted-5-(p-toluenesulfonylamino)phthalimide analogues as α-glucosidase inhibitors” (Bioorg Med Chem Lett, 2013)
